Results: article PMC4780262 (Bioorganic & medicinal chemistry, 2013)

Key:
MLL1 complex = MLL1 complex (Homo sapiens, UniProt Q03164); assay: HMT selectivity assay; assay type: biochemical
Procedure, shortened: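 Triplicate, 1 h at room temperature. Quenched with 7.5 M guanidine HCl; tritium read by Flashplate SPA. Normalised to no-compound and no-enzyme wells. IC50 from 100 nM–100 μM; Ki = IC50/2.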

EZH2 (PRC2 complex) = EZH2 (PRC2 complex) (Homo sapiens, UniProt Q15910); assay: HMT selectivity assay; assay type: biochemical
EZH2 (PRC2 complex), sequence (Q15910 whole entry, species assumed): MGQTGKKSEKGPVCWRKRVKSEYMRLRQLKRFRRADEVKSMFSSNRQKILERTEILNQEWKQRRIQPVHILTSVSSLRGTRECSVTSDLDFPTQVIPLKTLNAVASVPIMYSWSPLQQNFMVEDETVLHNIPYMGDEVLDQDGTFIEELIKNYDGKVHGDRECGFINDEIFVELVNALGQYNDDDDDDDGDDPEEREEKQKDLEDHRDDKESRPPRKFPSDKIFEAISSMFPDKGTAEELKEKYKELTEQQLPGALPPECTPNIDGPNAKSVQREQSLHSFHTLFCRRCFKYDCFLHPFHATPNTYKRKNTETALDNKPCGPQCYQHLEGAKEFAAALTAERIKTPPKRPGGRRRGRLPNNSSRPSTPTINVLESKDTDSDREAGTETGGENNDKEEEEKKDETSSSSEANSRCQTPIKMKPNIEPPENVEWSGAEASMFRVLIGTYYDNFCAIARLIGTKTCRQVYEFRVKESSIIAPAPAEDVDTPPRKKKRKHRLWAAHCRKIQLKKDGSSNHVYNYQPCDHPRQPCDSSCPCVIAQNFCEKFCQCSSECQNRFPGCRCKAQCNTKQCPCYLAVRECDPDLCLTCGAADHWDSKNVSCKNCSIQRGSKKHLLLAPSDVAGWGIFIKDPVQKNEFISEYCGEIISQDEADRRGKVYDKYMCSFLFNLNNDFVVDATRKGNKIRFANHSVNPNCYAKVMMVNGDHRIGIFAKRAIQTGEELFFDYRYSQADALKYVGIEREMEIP
EZH2 (PRC2 complex), sequence (O75530 whole entry partner, species assumed): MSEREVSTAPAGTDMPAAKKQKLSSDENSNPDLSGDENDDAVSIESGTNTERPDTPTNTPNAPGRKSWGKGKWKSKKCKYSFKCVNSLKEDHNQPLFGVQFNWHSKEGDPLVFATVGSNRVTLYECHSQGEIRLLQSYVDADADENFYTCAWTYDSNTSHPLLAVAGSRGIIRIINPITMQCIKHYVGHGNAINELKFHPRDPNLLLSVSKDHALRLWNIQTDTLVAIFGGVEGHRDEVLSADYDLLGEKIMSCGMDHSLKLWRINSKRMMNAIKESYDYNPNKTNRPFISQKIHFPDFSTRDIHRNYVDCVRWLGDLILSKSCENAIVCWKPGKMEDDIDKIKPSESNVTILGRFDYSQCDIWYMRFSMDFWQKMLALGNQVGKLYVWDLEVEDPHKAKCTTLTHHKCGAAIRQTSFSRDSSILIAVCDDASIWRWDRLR
EZH2 (PRC2 complex), sequence (Q15022 whole entry partner, species assumed): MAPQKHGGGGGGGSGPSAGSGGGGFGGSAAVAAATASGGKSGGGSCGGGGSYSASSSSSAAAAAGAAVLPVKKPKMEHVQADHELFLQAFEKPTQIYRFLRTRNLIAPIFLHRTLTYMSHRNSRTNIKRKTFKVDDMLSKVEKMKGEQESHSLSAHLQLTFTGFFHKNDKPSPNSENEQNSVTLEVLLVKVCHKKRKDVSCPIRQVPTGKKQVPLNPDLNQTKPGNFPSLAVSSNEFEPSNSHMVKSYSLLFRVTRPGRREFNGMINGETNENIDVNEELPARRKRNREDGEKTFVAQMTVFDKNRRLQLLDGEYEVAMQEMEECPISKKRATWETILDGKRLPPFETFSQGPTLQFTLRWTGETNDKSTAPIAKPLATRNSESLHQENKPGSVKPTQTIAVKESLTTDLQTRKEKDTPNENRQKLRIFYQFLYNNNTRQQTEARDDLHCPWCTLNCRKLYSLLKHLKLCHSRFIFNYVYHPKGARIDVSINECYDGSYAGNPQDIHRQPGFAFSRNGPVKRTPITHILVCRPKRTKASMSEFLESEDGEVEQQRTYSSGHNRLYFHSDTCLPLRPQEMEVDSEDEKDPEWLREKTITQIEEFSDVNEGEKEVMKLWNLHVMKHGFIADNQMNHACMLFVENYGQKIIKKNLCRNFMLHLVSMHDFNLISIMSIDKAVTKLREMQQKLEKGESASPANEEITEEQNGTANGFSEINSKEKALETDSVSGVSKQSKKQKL
Procedure, shortened: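 Triplicate, 1 h at room temperature. Guanidine HCl quench, then Flashplate CPM. 100% = no compound; 0% = no enzyme. IC50 over 100 nM–100 μM; Ki = IC50/2.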

PRMT5-MEP50 = PRMT5-MEP50 (Homo sapiens, UniProt O14744); assay: HMT selectivity assay; assay type: biochemical
PRMT5-MEP50, sequence (O14744 whole entry): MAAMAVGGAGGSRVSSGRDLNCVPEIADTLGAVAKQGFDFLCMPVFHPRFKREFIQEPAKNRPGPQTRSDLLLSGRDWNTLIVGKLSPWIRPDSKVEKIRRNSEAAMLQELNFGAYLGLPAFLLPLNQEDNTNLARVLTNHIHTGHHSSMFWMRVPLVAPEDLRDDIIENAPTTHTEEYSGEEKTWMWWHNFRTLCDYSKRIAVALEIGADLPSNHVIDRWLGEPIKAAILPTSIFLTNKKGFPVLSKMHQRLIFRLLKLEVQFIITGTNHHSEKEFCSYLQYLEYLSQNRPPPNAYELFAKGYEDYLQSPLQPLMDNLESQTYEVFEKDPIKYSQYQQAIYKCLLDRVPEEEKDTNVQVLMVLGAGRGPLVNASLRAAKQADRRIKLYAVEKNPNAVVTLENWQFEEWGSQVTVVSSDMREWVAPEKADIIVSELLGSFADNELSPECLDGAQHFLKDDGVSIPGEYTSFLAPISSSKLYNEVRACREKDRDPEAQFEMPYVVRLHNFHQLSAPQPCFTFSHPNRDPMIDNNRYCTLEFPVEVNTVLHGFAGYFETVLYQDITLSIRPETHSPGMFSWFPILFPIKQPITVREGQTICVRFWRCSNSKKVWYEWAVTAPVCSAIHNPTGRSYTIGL
PRMT5-MEP50, sequence (Q9BQA1 whole entry partner): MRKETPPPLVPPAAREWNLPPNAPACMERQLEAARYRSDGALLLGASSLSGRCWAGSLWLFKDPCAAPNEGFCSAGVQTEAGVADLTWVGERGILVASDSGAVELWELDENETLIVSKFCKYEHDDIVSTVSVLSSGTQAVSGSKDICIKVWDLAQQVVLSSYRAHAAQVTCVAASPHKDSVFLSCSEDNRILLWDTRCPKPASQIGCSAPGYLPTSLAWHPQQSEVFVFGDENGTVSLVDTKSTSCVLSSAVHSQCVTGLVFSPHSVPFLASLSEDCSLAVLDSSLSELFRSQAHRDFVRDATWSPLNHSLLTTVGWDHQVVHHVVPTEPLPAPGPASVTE

SETD7 = target: T1, SETD7 (Homo sapiens, UniProt Q8WTS6); assay: HMT selectivity assay; assay type: biochemical
T1 sequence (Q8WTS6 1-366): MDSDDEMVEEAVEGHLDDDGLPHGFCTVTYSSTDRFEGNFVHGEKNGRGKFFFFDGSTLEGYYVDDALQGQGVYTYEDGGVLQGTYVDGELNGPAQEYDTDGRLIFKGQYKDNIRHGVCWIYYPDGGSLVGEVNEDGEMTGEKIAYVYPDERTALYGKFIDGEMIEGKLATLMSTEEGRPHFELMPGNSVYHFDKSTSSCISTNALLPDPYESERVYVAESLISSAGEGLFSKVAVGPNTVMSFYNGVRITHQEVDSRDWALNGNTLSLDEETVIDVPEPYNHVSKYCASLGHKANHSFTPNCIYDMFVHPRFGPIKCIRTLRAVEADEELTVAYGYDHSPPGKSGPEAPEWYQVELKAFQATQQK
Procedure, shortened: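 Triplicate, room temperature, 1 h. Stopped with 7.5 M guanidine HCl; Flashplate CPM. Normalised to no-compound and no-enzyme controls. IC50 from 100 nM–100 μM; Ki = IC50/2.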

SETD8 = target: T2, SETD8 (Homo sapiens, UniProt Q9NQR1); assay: HMT selectivity assay; assay type: biochemical
T2 sequence (Q9NQR1 1-393): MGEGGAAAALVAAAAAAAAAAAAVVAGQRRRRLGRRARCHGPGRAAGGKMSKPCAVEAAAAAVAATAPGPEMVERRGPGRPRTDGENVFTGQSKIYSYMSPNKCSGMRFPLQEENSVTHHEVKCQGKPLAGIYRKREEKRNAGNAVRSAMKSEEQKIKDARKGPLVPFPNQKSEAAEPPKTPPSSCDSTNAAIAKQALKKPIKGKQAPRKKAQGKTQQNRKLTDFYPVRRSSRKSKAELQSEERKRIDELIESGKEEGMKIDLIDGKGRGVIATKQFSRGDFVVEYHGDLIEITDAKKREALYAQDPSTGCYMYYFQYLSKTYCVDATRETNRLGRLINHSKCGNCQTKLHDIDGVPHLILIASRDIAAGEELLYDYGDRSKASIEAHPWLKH
Procedure, shortened: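 Triplicate, 1 h at room temperature. Guanidine HCl stop; Flashplate SPA CPM. No compound = 100%, no enzyme = 0%. IC50 over 100 nM–100 μM; Ki = IC50/2.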

SUV39H2 = SUV39H2 (Homo sapiens, UniProt Q9H5I1); assay: HMT selectivity assay; assay type: biochemical
Procedure, shortened: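 Triplicate reactions, 1 h at room temperature. Quenched with 7.5 M guanidine HCl; read as Flashplate CPM. Normalised to no-compound and no-enzyme wells. IC50 from 100 nM–100 μM; Ki = IC50/2.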

EHMT1/GLP = target: T3, EHMT1/GLP (Homo sapiens, UniProt Q9H9B1); assay: HMT selectivity assay; assay type: biochemical
T3 sequence (Q9H9B1 1-1298): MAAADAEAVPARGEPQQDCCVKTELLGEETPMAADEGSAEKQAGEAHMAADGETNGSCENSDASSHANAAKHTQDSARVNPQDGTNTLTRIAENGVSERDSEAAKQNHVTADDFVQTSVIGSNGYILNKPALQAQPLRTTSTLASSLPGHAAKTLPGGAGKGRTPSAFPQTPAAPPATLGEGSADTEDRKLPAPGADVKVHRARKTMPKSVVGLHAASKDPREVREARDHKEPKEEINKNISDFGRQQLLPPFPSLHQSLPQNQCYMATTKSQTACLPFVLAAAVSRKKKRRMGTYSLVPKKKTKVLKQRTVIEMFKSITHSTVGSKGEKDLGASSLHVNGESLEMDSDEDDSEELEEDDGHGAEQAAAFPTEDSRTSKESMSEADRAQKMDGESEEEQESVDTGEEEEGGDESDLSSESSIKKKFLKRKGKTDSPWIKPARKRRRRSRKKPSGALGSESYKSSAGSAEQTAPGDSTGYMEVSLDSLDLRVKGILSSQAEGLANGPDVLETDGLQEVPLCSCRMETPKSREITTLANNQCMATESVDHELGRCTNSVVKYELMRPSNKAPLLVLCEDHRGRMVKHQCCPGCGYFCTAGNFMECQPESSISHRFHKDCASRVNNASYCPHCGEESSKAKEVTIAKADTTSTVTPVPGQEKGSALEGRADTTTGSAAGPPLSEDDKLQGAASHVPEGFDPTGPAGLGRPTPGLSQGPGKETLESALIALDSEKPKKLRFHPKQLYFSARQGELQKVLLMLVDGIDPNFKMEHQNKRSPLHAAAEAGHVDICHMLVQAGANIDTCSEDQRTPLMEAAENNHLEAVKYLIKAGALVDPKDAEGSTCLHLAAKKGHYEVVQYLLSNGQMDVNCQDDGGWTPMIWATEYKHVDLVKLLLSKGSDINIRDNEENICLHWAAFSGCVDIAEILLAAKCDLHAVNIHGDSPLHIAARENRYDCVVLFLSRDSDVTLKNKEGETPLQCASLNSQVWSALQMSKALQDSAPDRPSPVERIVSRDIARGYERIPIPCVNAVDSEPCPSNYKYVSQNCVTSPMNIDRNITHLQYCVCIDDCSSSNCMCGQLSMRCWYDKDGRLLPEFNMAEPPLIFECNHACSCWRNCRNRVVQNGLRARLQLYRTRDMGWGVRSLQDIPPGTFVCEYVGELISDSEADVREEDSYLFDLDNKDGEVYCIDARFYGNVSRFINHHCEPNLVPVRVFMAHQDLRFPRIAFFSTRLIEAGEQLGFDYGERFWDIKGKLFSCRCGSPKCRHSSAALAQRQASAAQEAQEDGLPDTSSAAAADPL
Procedure, shortened: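 Stopped with 7.5 M guanidine HCl, then Flashplate CPM. No compound = 100%, no enzyme = 0%. IC50 from 100 nM–100 μM; Ki = IC50/2.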

haspin catalytic domain = target: T4, haspin catalytic domain (Homo sapiens, UniProt Q8TF76); assay: Differential scanning fluorimetry on haspin catalytic domain; assay type: binding; conditions: 10 μM compound
T4 sequence (Q8TF76 484-798 limits assumed): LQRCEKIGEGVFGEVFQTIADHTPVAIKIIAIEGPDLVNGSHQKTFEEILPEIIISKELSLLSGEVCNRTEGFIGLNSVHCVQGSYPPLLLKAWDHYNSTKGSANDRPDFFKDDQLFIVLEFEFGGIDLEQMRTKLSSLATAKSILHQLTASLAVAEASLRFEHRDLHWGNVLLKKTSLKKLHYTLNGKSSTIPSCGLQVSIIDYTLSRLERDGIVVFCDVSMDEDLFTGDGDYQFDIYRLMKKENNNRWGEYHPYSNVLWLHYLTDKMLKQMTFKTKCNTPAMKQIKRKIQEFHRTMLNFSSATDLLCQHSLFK

EHMT2/G9a = target: T5, EHMT2/G9a (Homo sapiens, UniProt Q96KQ7); assay: HMT selectivity assay; assay type: biochemical
T5 sequence (Q96KQ7 1-1210): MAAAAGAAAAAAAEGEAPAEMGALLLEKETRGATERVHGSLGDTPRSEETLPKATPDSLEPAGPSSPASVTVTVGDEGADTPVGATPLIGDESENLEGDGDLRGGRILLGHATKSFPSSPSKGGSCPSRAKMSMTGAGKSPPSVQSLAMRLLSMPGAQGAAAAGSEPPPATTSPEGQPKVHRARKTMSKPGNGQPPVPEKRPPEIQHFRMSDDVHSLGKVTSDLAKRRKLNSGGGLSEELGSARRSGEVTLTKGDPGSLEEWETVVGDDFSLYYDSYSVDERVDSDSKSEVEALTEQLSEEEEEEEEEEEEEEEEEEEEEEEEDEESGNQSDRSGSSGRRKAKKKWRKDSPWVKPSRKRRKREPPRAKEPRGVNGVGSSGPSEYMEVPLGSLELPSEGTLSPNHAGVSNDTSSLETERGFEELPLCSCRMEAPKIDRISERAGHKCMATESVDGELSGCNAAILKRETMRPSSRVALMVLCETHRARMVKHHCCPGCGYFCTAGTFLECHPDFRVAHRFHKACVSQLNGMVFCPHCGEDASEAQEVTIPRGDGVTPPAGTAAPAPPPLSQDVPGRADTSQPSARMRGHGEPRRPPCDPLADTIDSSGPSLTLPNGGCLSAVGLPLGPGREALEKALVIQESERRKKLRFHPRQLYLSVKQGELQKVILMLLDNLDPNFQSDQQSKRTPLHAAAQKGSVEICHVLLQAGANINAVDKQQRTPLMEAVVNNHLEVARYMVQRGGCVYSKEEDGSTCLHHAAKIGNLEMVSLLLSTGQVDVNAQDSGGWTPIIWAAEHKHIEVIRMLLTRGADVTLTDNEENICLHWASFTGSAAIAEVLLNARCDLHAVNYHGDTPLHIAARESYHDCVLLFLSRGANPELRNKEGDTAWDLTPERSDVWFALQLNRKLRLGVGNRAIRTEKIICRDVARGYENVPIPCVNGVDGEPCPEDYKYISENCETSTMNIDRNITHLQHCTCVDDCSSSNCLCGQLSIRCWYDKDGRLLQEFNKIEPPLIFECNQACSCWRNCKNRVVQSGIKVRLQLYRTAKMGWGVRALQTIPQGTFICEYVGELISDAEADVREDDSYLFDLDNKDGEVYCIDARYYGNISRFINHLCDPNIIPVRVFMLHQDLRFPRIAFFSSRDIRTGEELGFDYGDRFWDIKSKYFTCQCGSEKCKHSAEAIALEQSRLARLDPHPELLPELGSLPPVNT
Procedure, shortened: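 Triplicate reactions, 1 h, room temperature. Guanidine HCl stop; Flashplate SPA counts. Activity relative to no-compound (100%) and no-enzyme (0%). IC50 over 100 nM–100 μM; Ki = IC50/2.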

PRMT3 = PRMT3 (Homo sapiens, UniProt O60678); assay: HMT selectivity assay; assay type: biochemical
PRMT3, sequence (O60678 whole entry, species assumed): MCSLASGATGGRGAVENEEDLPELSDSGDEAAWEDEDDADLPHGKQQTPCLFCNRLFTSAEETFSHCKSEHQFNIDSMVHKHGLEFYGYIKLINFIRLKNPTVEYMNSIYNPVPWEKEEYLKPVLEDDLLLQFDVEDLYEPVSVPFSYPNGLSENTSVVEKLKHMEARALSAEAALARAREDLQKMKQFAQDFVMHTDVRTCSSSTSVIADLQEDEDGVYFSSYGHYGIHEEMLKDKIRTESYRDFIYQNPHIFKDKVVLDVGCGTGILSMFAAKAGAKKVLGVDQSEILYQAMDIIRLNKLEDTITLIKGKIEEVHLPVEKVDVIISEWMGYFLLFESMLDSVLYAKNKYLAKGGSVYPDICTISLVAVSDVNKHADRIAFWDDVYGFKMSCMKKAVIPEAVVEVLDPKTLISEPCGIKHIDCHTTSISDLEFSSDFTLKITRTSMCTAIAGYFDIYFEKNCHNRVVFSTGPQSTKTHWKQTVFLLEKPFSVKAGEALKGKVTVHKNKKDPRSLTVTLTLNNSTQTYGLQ

MLL1 complex, sequence (Q9UBL3 whole entry): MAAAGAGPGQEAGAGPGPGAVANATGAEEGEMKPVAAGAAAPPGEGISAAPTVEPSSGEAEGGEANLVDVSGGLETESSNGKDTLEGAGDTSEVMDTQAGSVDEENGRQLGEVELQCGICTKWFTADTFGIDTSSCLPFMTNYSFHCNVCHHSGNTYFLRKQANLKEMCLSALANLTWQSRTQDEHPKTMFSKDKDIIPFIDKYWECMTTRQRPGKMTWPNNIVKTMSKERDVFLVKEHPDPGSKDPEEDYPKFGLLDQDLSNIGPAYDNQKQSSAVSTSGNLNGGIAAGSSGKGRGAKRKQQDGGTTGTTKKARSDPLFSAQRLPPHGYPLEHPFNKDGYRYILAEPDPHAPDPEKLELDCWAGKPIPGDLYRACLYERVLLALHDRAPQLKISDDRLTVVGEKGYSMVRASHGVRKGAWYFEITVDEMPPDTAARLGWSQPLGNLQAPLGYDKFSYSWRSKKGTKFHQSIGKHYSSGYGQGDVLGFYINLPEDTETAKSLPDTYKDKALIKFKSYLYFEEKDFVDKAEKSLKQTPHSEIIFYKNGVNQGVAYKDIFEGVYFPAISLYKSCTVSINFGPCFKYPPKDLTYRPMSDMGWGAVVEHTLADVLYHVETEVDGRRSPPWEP
MLL1 complex, sequence (Q03164 3745-3969): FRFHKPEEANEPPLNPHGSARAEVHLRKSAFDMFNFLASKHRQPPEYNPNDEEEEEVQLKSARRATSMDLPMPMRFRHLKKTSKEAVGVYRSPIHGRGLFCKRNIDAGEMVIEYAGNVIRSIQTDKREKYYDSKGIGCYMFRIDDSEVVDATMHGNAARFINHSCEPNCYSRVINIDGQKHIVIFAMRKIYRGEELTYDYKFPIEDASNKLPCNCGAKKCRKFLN
MLL1 complex, sequence (Q15291 whole entry, further chain): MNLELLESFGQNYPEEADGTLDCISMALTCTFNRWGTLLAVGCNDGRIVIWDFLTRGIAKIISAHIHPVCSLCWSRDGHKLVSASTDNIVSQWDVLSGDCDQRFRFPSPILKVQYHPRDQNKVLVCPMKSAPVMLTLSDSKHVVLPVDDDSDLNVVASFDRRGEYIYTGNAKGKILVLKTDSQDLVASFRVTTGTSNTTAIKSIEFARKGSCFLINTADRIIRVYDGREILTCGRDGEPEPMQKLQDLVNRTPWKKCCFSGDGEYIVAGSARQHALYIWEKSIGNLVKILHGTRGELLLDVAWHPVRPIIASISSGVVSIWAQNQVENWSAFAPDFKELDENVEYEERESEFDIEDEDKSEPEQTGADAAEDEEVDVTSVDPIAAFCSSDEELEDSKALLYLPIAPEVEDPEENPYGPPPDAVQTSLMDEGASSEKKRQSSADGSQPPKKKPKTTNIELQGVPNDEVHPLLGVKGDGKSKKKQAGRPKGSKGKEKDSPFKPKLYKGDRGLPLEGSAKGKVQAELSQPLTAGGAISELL

`Nc1ncnc2c1c(Br)cn2[C@@H]1O[C@H](CSCC[C@H](N)C(=O)O)[C@@H](O)[C@H]1O` [BrSAH, N7-Bromo-deaza-S-adenosyl-L-homocysteine] was tested, and the “activity against MLL” value (MLL1 complex) was “inactive”, the Ki (MLL1 complex; MLL, compound 100 nM to 100 μM, SAM = Km) was “No inhibition” and the “activity against EZH2 (present in the PRC2 complex)” value (EZH2 (PRC2 complex)) was “inactive”. For the same compound, the Ki (EZH2 (PRC2 complex); PRC2, compound 100 nM to 100 μM, SAM = Km) was “No inhibition”, the IC50 (PRMT5-MEP50) was 2000 nM and the “times less active against PRMT5 than DOT1L” value (PRMT5-MEP50; IC50 ratio versus DOT1L) was “about 25”. The “activity against SETD7” value (SETD7) was “inactive”, the Ki (SETD7; SETD7, compound 100 nM to 100 μM, SAM = Km) was “No inhibition” and the “activity against SETD8” value (SETD8) was “inactive”. For the same compound, the Ki (SETD8; SETD8, compound 100 nM to 100 μM, SAM = Km) was “No inhibition”, the “activity against SUV39H2” value (SUV39H2) was “inactive” and the Ki (SUV39H2; SUV39H2, compound 100 nM to 100 μM, SAM = Km) was “No inhibition”. For the same compound, the “activity against EHMT1/GLP” value (EHMT1/GLP) was “inactive”, the Ki (EHMT1/GLP; EHMT1, compound 100 nM to 100 μM, SAM = Km) was “No inhibition” and the “binding to the haspin catalytic domain by differential scanning fluorimetry” value (haspin catalytic domain) was “no binding”. The “activity against EHMT2/G9a” value (EHMT2/G9a) was “inactive”, the Ki (EHMT2/G9a; G9a, compound 100 nM to 100 μM, SAM = Km) was “No inhibition” and the IC50 (PRMT3) was 2000 nM. For the same compound, the “times less active against PRMT3 than DOT1L” value (PRMT3; IC50 ratio versus DOT1L) was “about 25”.
